# Experimental data pooled from the literature.
# Lines come from different studies, so protocols differ.
# Target: SRSF protein kinase 3 (SRPK3, Homo sapiens, UniProt Q9UPE1)
Structure (SMILES),read-out,mode,technique,concentration,endpoint,value
CC(=O)Nc1c(C(C)=O)c(=O)n(C)c2nc(-c3ccc(Cl)cc3Cl)c(-c3ccc(Cl)cc3)cc12,cell-free assay,,competition with immobilised ligand,1 µM,remaining binding,100%
CN1CC(Oc2cnc(C#N)cc2-c2ccn3nc(NC(=O)C4CC4)cc3c2)C1,enzyme activity,inhibitor,,1 µM,inhibition,-3%
Cc1ccc(C(=O)Nc2ccc(CN3CCN(C)CC3)c(C(F)(F)F)c2)cc1C#Cc1cnc2cccnn12,enzyme activity,inhibitor,,23.5 nM,remaining activity,96%
Cn1c2c(Cl)c(Cl)ccc2c2cc(N)[nH]c(=O)c21,thermal stability,,DSF,10 µM,ΔTm,0.3 °C
CCN(CC)CCNC(=O)c1c(C)[nH]c(/C=C2\C(=O)Nc3ccc(F)cc32)c1C,enzyme activity,inhibitor,,0.3 µM,inhibition,-4%
Cn1c2c(Cl)c(Cl)ccc2c2cc[nH]c(=O)c21,thermal stability,,DSF,10 µM,ΔTm,0.2 °C
CCC(=O)N[C@@H]1CC[C@H](C(=O)N(C)c2ccc(-c3nc4ccccc4o3)cc2)C1,cell-free assay,,competition with immobilised ligand,1 µM,remaining binding,100%
CCOc1cc(-c2nncn2C)ccc1Nc1ncc2cc(C)nc(NCC(C)(C)C)c2n1,enzyme activity,inhibitor,FRET,1 µM,inhibition,< 15%
Cc1cc(NC(=O)c2cccc(S(F)(F)(F)(F)F)c2)cc(-n2ccn3nc(-c4cccnc4)cc23)c1,cell-free assay,,competition with immobilised ligand,1 µM,remaining binding,100%
CC(C)(C)c1nc(-c2cccc(NS(=O)(=O)c3c(F)cccc3F)c2F)c(-c2ccnc(N)n2)s1,enzyme activity,inhibitor,radiometric,1 µM,remaining activity,105%
CS(=O)(=O)NCC[C@H](NC(=O)c1cncc2c1cnn2-c1ccc(F)cc1)c1ccnc(S(C)(=O)=O)c1,cell-free assay,,competition with immobilised ligand,1 µM,remaining binding,100%
Cc1cc(NC(=O)c2cccc3cc(-c4cccc5[nH]nc(N)c45)ccc23)ccc1F,enzyme activity,inhibitor,,0.1 µM,activity vs control,113%
Cc1ccc(NC(=O)c2ccc(C)c(C(F)(F)F)c2)cc1C#Cc1nn(C2CCC(O)CC2)c2ncnc(N)c12 (centres unmarked),cell-free assay,,,10 µM,remaining signal,56%
COc1cc2ncnc(Nc3ccc(Oc4ccccc4)c(C)c3C)c2cc1OC,enzyme activity,inhibitor,,1 µM,inhibition,5%
Cn1c2c(c3ccc(Cl)c(Cl)c31)C(C#N)C1(CCNCC1)NC2=O (racemic),thermal stability,,DSF,10 µM,ΔTm,1.9 °C
CNC(=O)c1cc(Oc2ccc(NC(=O)Nc3ccc(Cl)c(C(F)(F)F)c3)cc2)ccn1,enzyme activity,inhibitor,,10 µM,inhibition,60%
Cc1cc(-n2nc(Cc3cc(F)cc(C(F)(F)F)c3)nc2C)ccc1C(N)=O,cell-free assay,,competition with immobilised ligand,1 µM,remaining binding,100%
CCCOc1ccc(OC)c(F)c1C(=O)c1ccc(C(=O)N[C@@H]2CNC[C@H]2NC(=O)c2ccc3[nH]ncc3c2)cc1,enzyme activity,inhibitor,,10 µM,remaining activity,77%
CC1=C(C#N)[C@@H](c2ccc3[nH]nc(C)c3c2)C(C#N)=C(c2ccc(Cl)cc2)N1,cell-free assay,,competition with immobilised ligand,1 µM,remaining binding,100%
Cc1ccc(Nc2nccc(N(C)c3ccc4c(C)n(C)nc4c3)n2)cc1S(N)(=O)=O,enzyme activity,inhibitor,,10 µM,inhibition,3%
